ERAP1 inh: inhibitors of human ERAP1 aminopeptidase; Q9NZ08; recombinant ERAP1, Leu-AMC fluorescence, 60 min; inhibition, % at 10.7 µM; 340,000 compounds, 0.15% hits;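 active = mean replicate inhibition of at least 30%, or all replicates individually reaching that 30% level; inactive = mean below 30% and not every replicate reaching it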;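 also: 0% = neutral control wells and 100% = L-leucinethiol positive control wells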
Target sequence (Q9NZ08 whole entry, looked up): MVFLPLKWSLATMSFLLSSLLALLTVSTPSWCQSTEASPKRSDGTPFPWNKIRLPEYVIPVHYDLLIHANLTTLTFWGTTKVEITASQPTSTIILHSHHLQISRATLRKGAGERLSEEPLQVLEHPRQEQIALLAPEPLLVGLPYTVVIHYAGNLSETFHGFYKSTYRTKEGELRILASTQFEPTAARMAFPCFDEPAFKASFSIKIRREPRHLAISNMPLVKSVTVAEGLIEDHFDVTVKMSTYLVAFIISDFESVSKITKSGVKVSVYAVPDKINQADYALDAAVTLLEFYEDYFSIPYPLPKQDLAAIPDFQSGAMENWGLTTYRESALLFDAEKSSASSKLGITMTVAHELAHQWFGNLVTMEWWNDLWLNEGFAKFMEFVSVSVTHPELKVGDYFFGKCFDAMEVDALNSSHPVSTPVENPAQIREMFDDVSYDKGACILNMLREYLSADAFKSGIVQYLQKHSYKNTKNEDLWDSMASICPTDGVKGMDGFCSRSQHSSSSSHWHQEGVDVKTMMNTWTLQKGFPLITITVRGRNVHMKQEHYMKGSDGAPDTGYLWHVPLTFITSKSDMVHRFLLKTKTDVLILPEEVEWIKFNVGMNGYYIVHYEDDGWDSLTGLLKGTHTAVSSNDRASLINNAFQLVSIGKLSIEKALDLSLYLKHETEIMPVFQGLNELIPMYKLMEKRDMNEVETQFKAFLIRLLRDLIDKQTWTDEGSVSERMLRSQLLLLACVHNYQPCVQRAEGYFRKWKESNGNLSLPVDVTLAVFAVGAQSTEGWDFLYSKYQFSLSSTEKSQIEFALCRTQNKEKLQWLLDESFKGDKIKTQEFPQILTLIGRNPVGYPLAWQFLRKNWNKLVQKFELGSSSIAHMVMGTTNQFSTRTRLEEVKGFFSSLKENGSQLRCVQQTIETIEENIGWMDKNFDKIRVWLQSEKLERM
S100A4 MyoIIA: S100A4-myosin IIA interaction inhibition. P26447. 360,000 compounds, 0.14% hits. S100A4/TAMRA-MyoIIA peptide fluorescence polarization. AID 652163. inhibition, % at 10.7 µM;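 active = mean inhibition of at least 70% across replicates, with every replicate also reaching that level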
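Test system: S100A4 monomer protein; Medium: HEPES pH 7.2 with CaCl2, KCl, NaCl, DTT, Triton; Probe or stimulus: TAMRA-labelled myosin IIA heavy-chain peptide probe, 5 nM; Doses: one dose per compound; Times: polarization read 5 min after assay mix addition, stable 5–60 min; Benchmarks: neutral control DMSO, positive control TFP.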
SIRT5 inh: blocks human SIRT5 desuccinylation of peptide; Q9NXA8; Purified SirT5, succinyl-peptide AMC, trypsin-coupled fluorescence; inhibition, % at 15 µM; 330,000 compounds, 1.1% hits; AID 652115; in the data active = inhibition above about 15%
E-sel inducer: induces E-selectin expression in human endothelial cells. P16581. HUVEC E-selectin immunofluorescence imaging; normalized: neutral wells 0, TNF-alpha wells 100. activation, % at 7.58 µM. 260,000 compounds, 0.37% hits;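 active = mean E-selectin-positive cell signal at least 10% of the positive control, reached in at least 60% of replicates, without over 20% cell loss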
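assay system = HUVEC, human umbilical vein endothelial cells | input = 3,000 HUVEC seeded per well | medium = EGM-2 growth medium on 0.1% gelatin-coated wells | dosing = one compound dose added by pin transfer | signal = immunofluorescence imaging | read-out basis = % PE-positive cells | control set = TNF-alpha, DMSO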
rRNA inh HTS: selective bacterial rRNA inhibition in E. coli; E. coli WT GFP vs humanized-ribosome RFP mutants, fluorescence, 24 h; active compounds read low; DMSO median 0, no signal -100; GFP signal change (wild-type ribosome), % (concentration not given with the values); 350,000 compounds, 1.6% hits;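 active = significant combined selectivity score with lowered wild-type GFP, culture density cut under 30%, mutant RFP and density less affected; inactive = any of these conditions unmet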
MLL AF4-AF9 inh: MLL-AF4/AF9 protein interaction inhibition; P42568; AlphaScreen, biotin-AF4 peptide binding to FLAG-AF9; inhibition, % at 10 µM; 350,000 compounds, 0.47% hits;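 active = every replicate reaching a set inhibition limit, whatever the replicate mean, cut at about 25% in these data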;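 also: 0% = plate neutral control median and 100% = total signal loss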
* hit, by the source's call. Most compounds without a hit are left out; they make up all but 3.4% or so of the library.

How did O=[N+]([O-])c1cccc(S(=O)(=O)N/N=C\c2ccc3c(c2)OCO3)c1 do in these assays?
ERAP1 inh: -1; S100A4 MyoIIA: 0; SIRT5 inh: 20*; E-sel inducer: 0; rRNA inh HTS: 8; MLL AF4-AF9 inh: -3

Results for Cc1ccc(CN=c2c([N+](=O)[O-])nn(-c3cccc(Cl)c3)n2O)cc1 ?
ERAP1 inh: 1; S100A4 MyoIIA: -5; SIRT5 inh: -1; E-sel inducer: 5; rRNA inh HTS: -24*; MLL AF4-AF9 inh: 5

What do the screens show for `COc1cccc(CNC(=O)C[C@H]2CC[C@H](NC(=O)C3CCOCC3)[C@H](CO)O2)c1`?
ERAP1 inh: -6; S100A4 MyoIIA: -31; SIRT5 inh: -2; E-sel inducer: 0; rRNA inh HTS: 3; MLL AF4-AF9 inh: 0

Results for Cc1oc(-c2ccc(Cl)cc2)cc1C(=O)N1CCC1(C)C(=O)O (centres undefined) ?
ERAP1 inh: 6; S100A4 MyoIIA: -1; SIRT5 inh: 2; E-sel inducer: 0; rRNA inh HTS: -7; MLL AF4-AF9 inh: -1

What do the screens show for `Cc1c(Cc2ccccc2)sc(NC(=O)C(C)(C)C)c1C(N)=O`?
S100A4 MyoIIA: 0; SIRT5 inh: -2; E-sel inducer: 0; rRNA inh HTS: -30*; MLL AF4-AF9 inh: 2

What do the screens show for `O=C1C(NS(=O)(=O)c2cccs2)=C(N2CCN(Cc3ccccc3)CC2)C(=O)c2ccccc21`?
S100A4 MyoIIA: -10; SIRT5 inh: -3; E-sel inducer: 8; rRNA inh HTS: -10; MLL AF4-AF9 inh: 54*

How did CCC(=O)N[C@H]1CC[C@@H](CCNC(=O)Nc2ccc(C(F)(F)F)cc2)O[C@@H]1CO do in these assays?
ERAP1 inh: -2; S100A4 MyoIIA: 5; SIRT5 inh: 1; E-sel inducer: 0; rRNA inh HTS: -56; MLL AF4-AF9 inh: 6

What do the screens show for `COc1ccc2nc3cc(Cl)ccc3c(C#N)c2c1`?
ERAP1 inh: 12; S100A4 MyoIIA: 0; SIRT5 inh: -3; E-sel inducer: 0; rRNA inh HTS: 3; MLL AF4-AF9 inh: 0

Results for CCOC(=O)c1sc2ncc([N+](=O)[O-])cc2c1N ?
ERAP1 inh: -1; S100A4 MyoIIA: -8; SIRT5 inh: -5; rRNA inh HTS: -36*; MLL AF4-AF9 inh: 0

Results for C=C(C)C(=O)N1CC2(CC(c3cccc(NC(=O)CCCCC)c3)=NO2)C[C@H]1C(N)=O (some centres undefined) ?
ERAP1 inh: -2; S100A4 MyoIIA: -8; SIRT5 inh: 23*; E-sel inducer: 0; rRNA inh HTS: 6; MLL AF4-AF9 inh: -1

How did CCN(C[C@H]1[C@H](c2ccccc2)[C@H](CO)N1C(C)=O)C(=O)c1ccccn1 do in these assays?
ERAP1 inh: 0; S100A4 MyoIIA: 104*; SIRT5 inh: 9; E-sel inducer: 0; rRNA inh HTS: 2; MLL AF4-AF9 inh: 0

Results for CCCCCCN1C[C@H](O)[C@@H](n2cc(COC(=O)c3ccccc3)nn2)C[C@@H]1c1ccc(Cl)cc1 ?
ERAP1 inh: 2; S100A4 MyoIIA: -10; SIRT5 inh: 15*; E-sel inducer: 1; rRNA inh HTS: 6

How did O=C(O)CSc1cc(C(=O)c2ccccc2O)cn2c(=O)c3c4c(sc3nc12)CCCC4 do in these assays?
ERAP1 inh: 3; S100A4 MyoIIA: -7; SIRT5 inh: 37*; rRNA inh HTS: -7; MLL AF4-AF9 inh: 0

How did C[C@@H]1CN([C@@H](C)CO)S(=O)(=O)c2ccc(C3=CCCC3)cc2O[C@H]1CN(C)C(=O)c1ccccc1 do in these assays?
ERAP1 inh: -3; S100A4 MyoIIA: -24; SIRT5 inh: 1; E-sel inducer: 1; rRNA inh HTS: 1; MLL AF4-AF9 inh: -10

What do the screens show for `c1ccc(-c2[nH]ncc2CN2CCN(Cc3ccc4c(c3)OCO4)CC2)cc1`?
ERAP1 inh: 7; S100A4 MyoIIA: 3; SIRT5 inh: -2; E-sel inducer: 0; rRNA inh HTS: -47*; MLL AF4-AF9 inh: 2

How did C[C@@H]1CN([C@@H](C)CO)S(=O)(=O)c2ccc(-c3cncnc3)cc2O[C@@H]1CN(C)Cc1cccnc1 do in these assays?
ERAP1 inh: -2; S100A4 MyoIIA: 3; SIRT5 inh: -4; E-sel inducer: 0; rRNA inh HTS: 4; MLL AF4-AF9 inh: 5

What do the screens show for `Cc1ccc(NC(=O)CNC(=O)c2ccc(OC(F)F)cc2)cc1S(=O)(=O)N1CCCCCC1`?
ERAP1 inh: -6; S100A4 MyoIIA: -6; SIRT5 inh: 1; E-sel inducer: 0; rRNA inh HTS: -23*; MLL AF4-AF9 inh: 0

What do the screens show for `CCCCCCNC(=O)O[C@H]1Cn2c(=O)n(CCCCCC)c(=O)n2[C@@H]2CN(S(=O)(=O)c3ccc(C)cc3)C[C@]12O`?
ERAP1 inh: 3; S100A4 MyoIIA: -1; SIRT5 inh: 12; E-sel inducer: 0; rRNA inh HTS: 7; MLL AF4-AF9 inh: -2

What do the screens show for `COc1ccc(C[C@H]2CCc3cnnn3COC[C@H](C(C)C)NC2=O)cc1`?
E-sel inducer: 0; rRNA inh HTS: -1; MLL AF4-AF9 inh: -5

Results for CCCCc1c(-c2ccccc2F)ncn1CCc1ccccc1OC ?
ERAP1 inh: 0; S100A4 MyoIIA: -4; SIRT5 inh: 28*; E-sel inducer: 0; rRNA inh HTS: -63; MLL AF4-AF9 inh: 7

How did Cc1cccc(-c2ccc([C@H]3[C@H]4CN(C(=O)c5cccnc5)CC(=O)N4[C@H]3CO)cc2)c1 do in these assays?
ERAP1 inh: 0; S100A4 MyoIIA: 28; SIRT5 inh: 9; E-sel inducer: 0; rRNA inh HTS: 1; MLL AF4-AF9 inh: 36*

Results for CO[C@@H]1CN(C)C(=O)c2ccc(NC(=O)c3ccc(Oc4ccccc4)cc3)cc2OC[C@@H](C)NC[C@@H]1C ?
S100A4 MyoIIA: 3; SIRT5 inh: -1; E-sel inducer: 0; rRNA inh HTS: -6

Results for C[C@H]1CN([C@@H](C)CO)C(=O)Cc2cc(NC(=O)NC3CCCCC3)ccc2O[C@@H]1CN(C)C(=O)Nc1cccc2ccccc12 ?
ERAP1 inh: 3; S100A4 MyoIIA: 0; SIRT5 inh: -1; E-sel inducer: 1; rRNA inh HTS: 0; MLL AF4-AF9 inh: -2

What do the screens show for `O=C(c1ccccc1)N1N=C(c2cccs2)CC1c1ccccc1O` (centres undefined)?
ERAP1 inh: -2; S100A4 MyoIIA: -1; SIRT5 inh: -4; rRNA inh HTS: -21; MLL AF4-AF9 inh: 7

Results for COCC(=O)N(C)C[C@H]1Oc2cc(C#CCC3CCCC3)ccc2S(=O)(=O)N([C@H](C)CO)C[C@H]1C ?
S100A4 MyoIIA: 2; SIRT5 inh: -1; E-sel inducer: 0; rRNA inh HTS: -19; MLL AF4-AF9 inh: 3
